Beta apoptosis = blocks beta cell apoptosis; INS-1E cytokine-induced death, ATP luminescence, 48 h; percent of positive-control rescue, neutral wells zero; protection from apoptosis, % (concentration not given with the values); 300,000 tested, 0.8% active;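 active = Every replicate reaches about 75%, or at least half do and their mean reaches it too, limit read from the data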;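 also: 0% = cytokine-treated negative control wells and 100% = positive control rescue; higher means more ATP so stronger rescue from cytokine killing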
Bfl-1 A1 inh = inhibitors of the anti-apoptotic protein A1, read as caspase activation; AID 2462; caspase activation, % (test concentration not listed); 330,000 tested, 0.066% active; MEF A1-2A-BIM cells, Caspase-Glo 3/7 luminescence, 3 h; percent of clofoctol response, vehicle zero;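 active = over half of replicate activation scores above 10%, or exactly half above 10 with the replicate mean above 10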
HIF act = HIF pathway transcriptional activation; U2OS HRE-luciferase reporter, luminescence; normalized: DMSO 0%, desferrioxamine 100%; activation, % at 7.5 µM (by protocol); 300,000 tested, 0.32% active; AID 1910;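 active = mean activation of at least 10% of the iron chelator positive control signal, with at least half of replicates also reaching 10%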
KLF5 inhibitor = inhibitors of KLF5 expression; DLD-1 KLF5 promoter-luciferase reporter, luminescence; inhibition, % at 5 µM; 290,000 tested, 0.23% active; AID 1700;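 active = inhibition above a per-plate limit of that plate's mean compound inhibition plus 3 SD, cut at about 60% in these data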;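 also: 0% = DMSO wells and 100% = LY294002 at 200 µM; higher means less KLF5 promoter-driven luciferase light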
T cruzi repl = T. cruzi replication inhibition. T. cruzi beta-gal in NIH3T3, luminescence, 90 h. inhibition, % (concentration not given with the values). 300,000 tested, 1.4% active;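 active = mean inhibition across valid replicates above about 55%, limit read from the data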;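 also: signal also drops with host cell toxicity which is not excluded here; 0% = plate median of DMSO wells and 100% = zero luminescence signal; higher percent means less beta-gal luminescence so fewer parasites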
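assay system = mouse NIH/3T3 fibroblasts infected with β-gal-expressing T. cruzi Tulahuen C4 | input = 5,000 NIH/3T3 host cells per well | buffer or medium = DMEM plus 2% FBS | timing = 3 h host attachment, then at least 90 h co-culture | measured by = GalScreen luminescence, 60 min | evaluation = luminescence reflecting intracellular parasite burden, expressed as percent inhibition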
* marks the source's active call; other numbers are inactive results; u = inconclusive; x = not tested or not shown. Rows were chosen to be rich in hits. Some 2.3% of all compounds tested hit in one or more screens of this group.

SMILES | Beta apoptosis | Bfl-1 A1 inh | HIF act | KLF5 inhibitor | T cruzi repl
O=C(CN1C(=O)CCC1=O)Nc1nc2c(F)cc(F)cc2s1 | -4 | 1 | 0 | -60 | -17
CCOc1cccc(/C=C/c2ccc3cccc(O)c3n2)c1OC | x | -2 | -10 | -55 | 84*
COc1ccc(-c2cc3nc(C)c(CCC(=O)NCc4ccc(F)cc4)c(C)n3n2)c(OC)c1 | 10 | 0 | 0 | -11 | 60*
C/C(Cn1cnc([N+](=O)[O-])n1)=N\NC(=O)c1ccc(Br)cc1 | 3 | 0 | 0 | -12 | 41
Fc1ccc(Nc2nc(-c3ccncc3)cs2)cc1 | -8 | 0 | 5 | -37 | 47
COc1nnc(-c2ccc(N3CCCCC3)c(NC(=O)C3CCCCC3)c2)c2ccccc12 | 79* | 0 | 0 | -16 | 34
C=C(C)CSc1nc2sc3c(c2c(=O)n1C1CCCCC1)CCN(C)C3 | -4 | -1 | 0 | -1 | 59*
CC1=NN(c2ccc(C)c(C)c2)C(=O)/C1=C\C=C\c1ccc([N+](=O)[O-])o1 | 84* | 1 | -7 | 1 | 4
O=C(Nc1nc2ccccc2s1)C1CCN(S(=O)(=O)c2cc([N+](=O)[O-])ccc2Cl)CC1 | 81* | -1 | 1 | 3 | 59*
COc1cc(/C=N/NC(=O)c2cccnc2)ccc1OC(=O)c1ccc2c(c1)OCO2 | -8 | -1 | -1 | -36 | -4
Cc1ccc(S(=O)(=O)/N=C2\C(=O)c3ccccc3C([O-])=C2n2cc[n+](CCC(C)C)c2)cc1 | 90* | 0 | 0 | 3 | -6
Cc1ccsc1/C=N/NC(=O)c1ccncc1 | 1 | -1 | 0 | 7 | -11
COc1ccc2cc(CCNC(=O)c3ccc(S(=O)(=O)N4CCCC4)cc3)c(=O)[nH]c2c1 | 0 | 0 | 0 | -14 | -8
Cc1cc(C)c2c(N)c(C(=O)c3ccccc3Cl)sc2n1 | 3 | 0 | 0 | -12 | 56*
COc1ccc(/C=N/N2CCN(Cc3ccccc3)CC2)cc1 | u | 1 | 1 | -39 | 9
COc1cccc(/C=N/n2c(COc3ccccc3)n[nH]c2=S)c1 | -8 | 0 | 1 | -14 | -4
Cc1nc(-c2ccncc2)nc(NCCNc2ncccc2C(F)(F)F)c1Cl | x | 0 | 0 | 8 | 77*
COc1ccc(C2=CC(=O)C=CC2=O)cc1 | x | x | 1 | -22 | -10
CCOC(=O)c1c(NC(=O)CN(CC)CC)sc2c1CCN(C(=O)OCC)C2 | 10 | 1 | 0 | -11 | 31
Cc1ccc(S(=O)(=O)/N=C(/Nc2ccc([N+](=O)[O-])cc2[N+](=O)[O-])c2ccccc2)cc1 | 9 | -2 | x | x | x
O=C(CSc1nnnn1-c1cccc(F)c1)NC1CCCCC1 | -2 | 0 | x | x | x
CCN(CC)Cc1c(O)ccc2c1O/C(=C\C=C\c1ccccc1)C2=O | 105* | -1 | -3 | -37 | 60*
COc1ccc(N2CC(C(=O)Nc3ccccc3C(=O)NC3CC3)CC2=O)cc1 (centres undefined) | x | -1 | 0 | -18 | 0
Cn1c2ccccc2c(=O)c2c(=O)n(Cc3ccco3)c(-c3ccc(Cl)cc3Cl)nc21 | 1 | -1 | 0 | -10 | 64*
CCCn1c(SCC(=O)N2c3ccccc3Sc3ccccc32)nc2ccccc21 | 7 | 1 | 0 | 6 | 57*
SMILES | Beta apoptosis | Bfl-1 A1 inh | HIF act | KLF5 inhibitor | T cruzi repl
Cc1c(C)n(CCO)c2ncnc(Nc3ccc(F)cc3)c12 | 1 | 2 | 1 | -76 | -8
CN(C)CCCN(C(=O)c1ccco1)c1nc2cc3c(cc2s1)OCO3 | x | 0 | 4 | -22 | 57*
C=CCN1C(=O)c2ccccc2Sc2ccc(C(=O)N3CCN(C)CC3)cc21 | -2 | 1 | 10* | 9 | -2
Cc1[nH]n(-c2ccccc2)c(=O)c1N=Nc1c(O)cc(S(=O)(=O)N(C)C)c2ccccc12 | 111* | -1 | 0 | x | 46
C#CCN(C(=O)c1cc(COc2cccc(C(F)(F)F)c2)on1)C1CCCCC1 | 104* | 0 | 1 | -24 | 21
COc1cc(/C=N/NC(N)=S)ccc1OCc1ccc(C)cc1 | 35 | 1 | 1 | -55 | 58*
O=C(C1CCN(Cc2ccc(OCc3ccccc3)cc2)CC1)N1CCCC1 | -8 | -1 | 2 | -9 | -4
CC(C)N(CCNC(=O)c1nn(Cc2ccccc2)c(=O)c2ccccc12)C(C)C | 9 | 0 | 0 | -22 | 55*

Screening results as filed in PubChem.
